Consider 13 compounds from PubChem BioAssay.

A short description of assay [1]: inhibitors of TNFa-induced NFkB p65 translocation, primary screen, imaging, HUVEC, MLSMR starter and 10KST1 sets (AID 438;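 active = inhibition above 20% together with a positive visual image hit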;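 also: compound added about 3h40 before a 20 min TNFalpha stimulation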;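 as to inhibition: signal is the nuclear over cytoplasmic p65 intensity ratio per well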). The note with it: HUVEC TNFa-induced p65 nuclear translocation; cell count: measured here: nuclei count (cytotoxicity indicator), at 2.08 µM; inhibition: at 2 µM, stronger effect = higher value, 0% TNFa-plus-vehicle, 100% no-TNFa wells.
Assay [2] in a line: endothelial E-selectin expression blockers – imaging, HUVEC, immunofluorescence, MLSMR starter and 10KST1 sets, primary screen (AID 487;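 active = visually confirmed hit in the image check and inhibition above 20%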;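 as to inhibition: signal is fraction of cell area covered by stained E-selectin grains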;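 as to nuclei count: 100% = median nuclei count of all wells on the same plate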). The note with it: HUVEC TNFalpha-induced E-selectin immunofluorescence imaging, at 2 µM; inhibition: stronger effect = higher value; nuclei count: measured here: cell number, toxicity.
Assay [3] is described as follows: Primary imaging screen for DUSP6 inhibitors that restore phospho-Erk in transfected HeLa cells, chemical complementation (AID 609;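 active = compounds giving at least 50% inhibition in the cell-based MKP-3 phosphatase rescue imaging test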;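 as to inhibition: phospho-Erk level distribution per well compared with pooled transfected vehicle control wells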). The conditions noted are these: HeLa MKP-3 transfected, phospho-Erk imaging KS statistic, at 10 µM, cells stimulated with TPA for 15 min.
The target of assay [4] is Dual specificity protein phosphatase 6 (Homo sapiens) (UniProt Q16828). The assay is described as above. The conditions noted are these: HeLa MKP-3 transfected, phospho-Erk imaging KS statistic; at 10 µM; stronger effect = higher value; cells stimulated with TPA for 15 min.
Assay [5] addresses Voltage-gated potassium channel subunit beta-2 (Rattus norvegicus) (UniProt P62483). Briefly: inhibitors of rat Kvbeta2 reductase activity – biochemical, NADPH fluorescence, primary screen (AID 622;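 active = fluorescence slope higher than the sample average by over 3 SD, cut at about -0.22 in these data, passing the limit was not always enough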;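 also: slope of raw intensity against log time taken from 70 to 1610 s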). The conditions noted are these: recombinant KvBeta, 4-cyanobenzaldehyde reduction, at 10 µM, stronger effect = higher value.
For assay [6] the target is unchanged. Briefly: enhancers of rat Kvbeta2 NADPH turnover – biochemical, NADPH fluorescence, primary screen (AID 623).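 Also: fluorescence intensity change per second fitted from 20 to 320 s.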 The note with it: Recombinant KvBeta, NADPH fluorescence decrease slope, 10 min; at 10 µM; stronger effect = lower value.
The target in assay [7] is Alpha-2C adrenergic receptor (Homo sapiens) (UniProt P18825). Briefly: compounds altering alpha2C-coupled GIRK flux – cell-based, HEK293 alpha2C/GIRK1/2, thallium flux, primary screen (AID 624;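 active = fluorescence slope after compound addition differing from the mean of all screened samples at 99.7% confidence, in either direction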;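 also: slope of fluorescence ratio to pre-addition baseline per second over 15 to 24 s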). The conditions noted are these: thallium flux BTC fluorescence, at 10 µM, actives lie on both sides.
Assay [8] in a line: inhibitors of larval lipid processing in zebrafish, primary screen, whole organism, PED6 fluorescence, gall bladder and intestine (AID 686;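 active = a full or partial loss of lipid-probe fluorescence in the fish gall bladder, intestine or both, judged by eye; inactive = no fluorescence loss, or compound toxic to the fish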;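 also: larvae 5 to 7 days old with five fish per well; signal comes from phospholipase A2 cleavage of quenched PED6 carried via bile; overnight exposure to compound and PED6 before scoring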). The conditions noted are these: Zebrafish larvae PED6 lipid processing, fluorescence scoring; screened at 20 µM (by protocol). A digest of the protocol:
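Doses: 20 µM single dose. Test system: live zebrafish larvae aged 5-7 days, whole organism. Quantity: five larvae per well. Measured by: By-eye fluorescence microscopy. Reagent: ingested quenched lipid PED6 at 100 nM. Read-out: visual per-well fluorescence inhibition score. Times: overnight exposure of larvae to compound plus PED6.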

Assay [9] is described as follows: loss of swimming-algae plug formation – whole organism, Chlamydomonas reinhardtii, WT vs cilia-less mutant, absorbance, 96-well, primary screen (AID 463189;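 active = inhibition at or above 50% relative to wild type and mutant plate controls; inactive = inhibition below 50%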;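 also: 0% = wild type cc124 cells in DMSO and 100% = ciliumless bld1 mutant cells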). The note with it: Chlamydomonas reinhardtii gravitaxis, OD600 absorbance, 2 days; at 10 µM; stronger effect = higher value.
The mark [10] stands for this setting: measured here: cell density z-score.
The mark [11] stands for this setting: measured here: nuclear c-Myc green intensity z-score.
Setting [12] is: measured here: nuclear pErk red intensity z-score, stronger effect = higher value.

The source made the active and inactive calls.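 The calls were made as follows, unless noted: active = NADPH fluorescence slope more negative than the mean of all samples by about 3 SD, 99.7% confidence; inactive = the rest.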

Chain of Dual specificity protein phosphatase 6 (Homo sapiens) (Q16828 whole entry, looked up): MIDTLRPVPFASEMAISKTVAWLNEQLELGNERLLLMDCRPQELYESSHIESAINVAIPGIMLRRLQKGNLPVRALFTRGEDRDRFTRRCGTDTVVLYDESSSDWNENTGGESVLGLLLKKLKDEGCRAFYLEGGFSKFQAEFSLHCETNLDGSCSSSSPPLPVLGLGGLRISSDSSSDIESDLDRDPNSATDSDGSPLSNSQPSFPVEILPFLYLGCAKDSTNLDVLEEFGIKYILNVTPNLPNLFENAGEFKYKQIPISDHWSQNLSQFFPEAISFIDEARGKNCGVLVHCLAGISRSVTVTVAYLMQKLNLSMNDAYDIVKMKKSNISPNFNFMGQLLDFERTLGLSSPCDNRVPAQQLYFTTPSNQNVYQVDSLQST
Chain of Alpha-2C adrenergic receptor (Homo sapiens) (P18825 whole entry, looked up): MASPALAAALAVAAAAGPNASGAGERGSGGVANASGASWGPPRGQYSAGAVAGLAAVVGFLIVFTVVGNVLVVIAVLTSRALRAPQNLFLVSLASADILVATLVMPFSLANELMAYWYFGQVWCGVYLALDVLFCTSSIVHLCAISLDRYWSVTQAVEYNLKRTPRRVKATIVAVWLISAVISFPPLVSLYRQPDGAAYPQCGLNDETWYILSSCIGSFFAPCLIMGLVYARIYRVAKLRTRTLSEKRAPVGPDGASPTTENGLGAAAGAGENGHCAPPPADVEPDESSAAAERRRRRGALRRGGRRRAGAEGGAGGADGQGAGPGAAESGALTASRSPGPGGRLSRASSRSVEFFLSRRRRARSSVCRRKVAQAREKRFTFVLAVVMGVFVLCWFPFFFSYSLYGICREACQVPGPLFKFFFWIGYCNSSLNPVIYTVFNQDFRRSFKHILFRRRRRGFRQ
Chain of Voltage-gated potassium channel subunit beta-2 (Rattus norvegicus) (P62483 whole entry, looked up): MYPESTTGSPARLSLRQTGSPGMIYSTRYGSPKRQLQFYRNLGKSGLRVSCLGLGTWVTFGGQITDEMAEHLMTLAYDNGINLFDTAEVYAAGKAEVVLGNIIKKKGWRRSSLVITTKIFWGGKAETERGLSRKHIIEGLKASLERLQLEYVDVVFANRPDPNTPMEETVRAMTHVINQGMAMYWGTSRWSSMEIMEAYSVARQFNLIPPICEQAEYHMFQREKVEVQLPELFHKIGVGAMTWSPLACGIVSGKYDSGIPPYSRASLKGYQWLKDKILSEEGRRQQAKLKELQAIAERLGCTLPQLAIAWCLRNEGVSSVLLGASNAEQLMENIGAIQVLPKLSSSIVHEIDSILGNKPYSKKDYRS

A word on the inhibition: it is the change of the read-out against control, counted positive when it falls. For the compound `CCOC(=O)N1CC=C2C(C#N)=C(N)C(C#N)(C#N)[C@H](c3cccs3)[C@H]2C1`, in assay [1], the cell count stood at 664. Also, the inhibition was -14.7% (inactive) in assay [1], 44.9% (inactive) in [2], 11% (inactive) in [4] and 26.4% (inactive) in [9]. For the same compound, the nuclei count in assay [2] was 144%. The results for the z-score in assay [3] (setting [10]), in assay [3] (setting [11]) and in assay [3] (setting [12]) were 0.0987, -0.332 and -1.22, respectively. Also, in assay [5], the fluorescence slope is -0.367 (inactive). Also, the NADPH fluorescence slope in [6] is -2e-05 (inactive). Moreover, the slope in assay [7] is 0.00502 (inactive). Also, the compound was classed as inactive in assay [8].

`Cc1ccsc1C1NC(=O)c2c(sc3c2CCCC3)N1` (centres undefined): in assay [1], the cell count was determined as 584. Besides, the inhibition is -31.7% (inactive) in assay [1], -31.6% (inactive) in assay [2], -18.6% (inactive) in [4] and 22.5% (inactive) in assay [9]. The same compound registered a nuclei count in [2] of 166%. The results for the z-score in assay [3] (setting [10]), in assay [3] (setting [11]) and in assay [3] (setting [12]) were -1.62, -0.46 and 1.02, respectively. Moreover, the fluorescence slope in assay [5] is -0.411 (inactive). The NADPH fluorescence slope in assay [6] was -3.5e-05 (inactive). In addition, the slope in assay [7] is 0.00518 (inactive). In assay [8], the outcome was inactive.

Regarding `CC1(C)Cc2c(C#N)c(OCC(=O)c3ccc(Cl)cc3)nc(-c3ccoc3)c2CO1`, the cell count in assay [1] was 654. Also, the inhibition in [1] was -2.9% (inactive); in [2] it was 20% (inactive); in [4], 13.2% (inactive); in assay [9], 40.4% (inactive). The nuclei count in assay [2] was determined as 170%. For the same compound, the z-score in assay [3] (setting [10]) is -0.432; in assay [3] (setting [11]), -0.355; in [3] (setting [12]) it was 0.479. Besides, the fluorescence slope in assay [5] was -0.487 (inactive). The NADPH fluorescence slope in assay [6] was -4.2e-05 (inactive). Also, in [7], the slope is 0.00736 (inactive). For the same compound, the outcome in [8] was inactive.

Consider `CCOC(=O)CC(=O)CSc1nc(N)c(C#N)c(-c2ccc(F)cc2)c1C#N`, for which the cell count in [1] turned out to be 650. The inhibition in assay [1] is -5.7% (inactive); in assay [2] it was 44% (inactive); in [4], -7.28% (inactive); in assay [9] it was -14.2% (inactive). The nuclei count in assay [2] came out at 167%. Also, the values for the z-score in assay [3] (setting [10]), in [3] (setting [11]) and in assay [3] (setting [12]) were -1.03, 0.96 and 2.1, respectively. In addition, the fluorescence slope in assay [5] is -0.366 (inactive). For the same compound, the NADPH fluorescence slope in assay [6] was -6.3e-05 (inactive). Further, the slope in assay [7] was 0.00627 (inactive). The result in assay [8] was inactive.

Regarding `COc1ccccc1Nc1ncc(-c2cccs2)s1`, the cell count in [1] amounted to 545. In addition, the inhibition in assay [1] is -13.8% (inactive); in assay [2] it was -286% (inactive); in assay [4] it was 1.48% (inactive); in assay [9], 11.6% (inactive). Also, in assay [2], the nuclei count is 200%. In addition, the z-score in assay [3] (setting [10]) was -0.0769; in assay [3] (setting [11]), -1.21; in [3] (setting [12]) it was 0.25. Besides, in assay [5], the fluorescence slope is -0.5 (inactive). In assay [6], the NADPH fluorescence slope was -5.4e-05 (inactive). Besides, the slope in assay [7] is 0.00327 (inactive). Further, the compound was called inactive in [8].

Take `CN(C)CCCN1C(=O)C(O)=C(C(=O)c2cc3ccccc3o2)C1c1ccccn1` (centres undefined): the cell count in assay [1] came to 511. In addition, the inhibition in assay [1] is -3.3% (inactive); in assay [2] it was -212% (inactive); in assay [4], 12.3% (inactive); in [9] it was -5.31% (inactive). Moreover, in assay [2], the nuclei count turned out to be 137%. The z-score in [3] (setting [10]) was 2.7; in assay [3] (setting [11]), -1.21; in assay [3] (setting [12]), -1.13. Also, the fluorescence slope in assay [5] is -0.525 (inactive). Also, in [6], the NADPH fluorescence slope is -4.7e-05 (inactive). The slope in assay [7] is 0.00446 (inactive). The call in assay [8] was inactive.

As to `CCN(CC)CCNc1nc2c(c(=O)[nH]c(=O)n2C)n1CCOc1ccccc1`, the cell count in assay [1] was determined as 501. Besides, the inhibition in assay [1] is -1.2% (inactive); in assay [2], -206% (inactive); in assay [4], 12.3% (inactive); in assay [9], 0.39% (inactive). In [2], the nuclei count was 135%. Besides, the z-score in assay [3] (setting [10]) is 0.0299; in assay [3] (setting [11]), -1.12; in assay [3] (setting [12]), -0.109. Besides, the fluorescence slope in assay [5] is -0.534 (inactive). For the same compound, the NADPH fluorescence slope in assay [6] was -4.4e-05 (inactive). The slope in assay [7] was 0.00521 (inactive). Also, the compound was classed as inactive in [8].

In the case of `CC1(C)Cc2c(sc3nc4n(c(=N)c23)CCC4)CO1`, in [1], the cell count was determined as 678. Further, the inhibition is -24.9% (inactive) in [1], -38.1% (inactive) in [2], -13.9% (inactive) in [4] and -6.56% (inactive) in assay [9]. Also, in assay [2], the nuclei count was 164%. Also, the z-score in [3] (setting [10]) is -0.552; in [3] (setting [11]), 1.24; in assay [3] (setting [12]), 2.19. For the same compound, the fluorescence slope in assay [5] was -0.416 (inactive). For the same compound, the NADPH fluorescence slope in [6] is -4.6e-05 (inactive). In addition, the slope in [7] is 0.00517 (inactive). Besides, in assay [8], the call was inactive.

In the case of `C=CCc1c(C)c(C#N)c2nc3ccccc3n2c1N1CCN(C)CC1`, the cell count in assay [1] was determined as 528. Besides, the inhibition in assay [1] is -23% (inactive); in assay [2] it was -93.7% (inactive); in [4] it was -15% (inactive); in [9], 7.97% (inactive). The nuclei count in assay [2] turned out to be 150%. The z-score was -0.94 in [3] (setting [10]), -0.784 in assay [3] (setting [11]) and -1.36 in assay [3] (setting [12]). The fluorescence slope in assay [5] is -0.476 (inactive). Further, in assay [6], the NADPH fluorescence slope was -2e-05 (inactive). For the same compound, the slope in assay [7] was 0.00524 (inactive). Besides, in assay [8], the result was inactive.

Turning to `COc1ccccc1C1/C(=C(/O)c2cnn(-c3ccccc3)c2C)C(=O)C(=O)N1CCN(C)C` (centres undefined), the cell count in assay [1] stood at 498. Besides, the inhibition was -0.5% (inactive) in assay [1], -189% (inactive) in [2], 10.5% (inactive) in assay [4] and -1.15% (inactive) in assay [9]. The compound further registered a nuclei count in [2] of 132%. Further, the z-score was 0.414 in [3] (setting [10]), -0.415 in assay [3] (setting [11]) and -0.719 in assay [3] (setting [12]). In addition, the fluorescence slope in assay [5] was -0.558 (inactive). The NADPH fluorescence slope in assay [6] is -7e-05 (inactive). Besides, the slope in assay [7] is 0.00448 (inactive). The outcome in assay [8] is “inactive; toxic”.

`O=C(O)C1CC=CCC1C(=O)N1CCN(c2nc(-c3ccccc3)c3ccccc3n2)CC1` (centres undefined): the cell count in assay [1] worked out at 373. Moreover, the inhibition is -16.9% (inactive) in assay [1], -48.5% (inactive) in assay [2], -5.26% (inactive) in assay [4] and 28.5% (inactive) in assay [9]. Also, the nuclei count in assay [2] came out at 165%. Further, the z-score in assay [3] (setting [10]) was -1.19; in assay [3] (setting [11]), 1.08; in [3] (setting [12]) it was 0.0489. Also, the fluorescence slope in assay [5] was -0.305 (inactive). For the same compound, the NADPH fluorescence slope in [6] was -7.9e-05 (inactive). Further, the slope in assay [7] was 0.00497 (inactive). Further, the compound was classed as inactive in assay [8].

Regarding `CCc1nnc(NC(=O)c2c(O)c3c([nH]c2=O)CCCC3)s1`, the cell count in [1] was found to be 332. Moreover, the inhibition is -15.4% (inactive) in [1], -91.6% (inactive) in assay [2], -7.01% (inactive) in assay [4] and 8.98% (inactive) in assay [9]. In assay [2], this compound had a nuclei count of 154%. The figures for the z-score in [3] (setting [10]), in [3] (setting [11]) and in assay [3] (setting [12]) were 0.462, -0.342 and -0.281, respectively. Besides, the fluorescence slope in assay [5] was -0.391 (inactive). The NADPH fluorescence slope in [6] is -0.000158 (inactive). In assay [7], the slope is 0.00514 (inactive). In addition, the call in assay [8] was inactive.

Regarding `CC(=O)c1c(C(C)=O)c(C)n(NC(=O)c2ccncc2)c1C`, the cell count in assay [1] is 557. Besides, the inhibition is 1.2% (inactive) in [1], -2.4% (inactive) in assay [2], 5.26% (inactive) in assay [4] and 8.61% (inactive) in [9]. For the same compound, the nuclei count in [2] is 133%. Moreover, the values for the z-score in assay [3] (setting [10]), in [3] (setting [11]) and in assay [3] (setting [12]) were 1.16, -1.48 and 0.477, respectively. In addition, in [5], the fluorescence slope is -0.305 (inactive). In addition, the NADPH fluorescence slope in [6] was 7.7e-06 (inactive). For the same compound, the slope in assay [7] was 0.00487 (inactive). The outcome in [8] was inactive.
